In ChEMBL document CHEMBL1127523, “Design and synthesis of side-chain conformationally restricted phenylalanines and their use for structure-activity studies on tachykinin NK-1 receptor” (J Med Chem, 1994):
Non-standard residues stand in square brackets, D forms with d. Residues, ends and D or L forms follow the SMILES beside them. Gly(9-fluorenyl) = N[C@H](C(=O)O)C1c2ccccc2-c2ccccc21

Experiments:
Neuromedin-K receptor = biological target: T1, Neuromedin-K receptor (Rattus norvegicus, UniProt P16177); experiment: Concentration required to inhibit the specific binding of [125I]BH-ELE to Neurokinin-3 (NK-3) receptor in rat brain synaptosomes; assay type: subcellular
T1 sequence (P16177 whole entry): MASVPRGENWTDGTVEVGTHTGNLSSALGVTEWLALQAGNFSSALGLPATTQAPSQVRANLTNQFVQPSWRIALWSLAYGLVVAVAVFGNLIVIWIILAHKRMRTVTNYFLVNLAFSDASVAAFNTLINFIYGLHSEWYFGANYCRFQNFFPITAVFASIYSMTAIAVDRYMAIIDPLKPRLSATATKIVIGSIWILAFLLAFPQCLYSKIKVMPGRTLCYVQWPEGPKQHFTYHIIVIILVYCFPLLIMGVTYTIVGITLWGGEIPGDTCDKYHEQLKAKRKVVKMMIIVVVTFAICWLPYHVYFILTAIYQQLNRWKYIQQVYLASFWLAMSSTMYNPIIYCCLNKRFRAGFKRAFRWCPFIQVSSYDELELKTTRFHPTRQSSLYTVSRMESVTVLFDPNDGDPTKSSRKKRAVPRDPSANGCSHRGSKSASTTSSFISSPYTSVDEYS
Summary of the method: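 Rat brain synaptosomes in Krebs-Ringer phosphate buffer with BSA, bacitracin and glucose. Incubated 15 min at 20 °C with 40 pM [125I]BHELE and increasing peptide concentrations, gamma counted. Triplicates, two to eight independent experiments; nonspecific binding defined with eledoisin 10⁻⁶ M. IC50 estimated from Hill plots of titration curves.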

Substance-P receptor = Substance-P receptor (Rattus norvegicus, UniProt P14600); experiment: Concentration required to inhibit the specific binding of [125I]BH-SP to Neurokinin-1 (NK-1) receptor in rat brain synaptosomes; assay type: subcellular
Substance-P receptor, sequence (P14600 whole entry): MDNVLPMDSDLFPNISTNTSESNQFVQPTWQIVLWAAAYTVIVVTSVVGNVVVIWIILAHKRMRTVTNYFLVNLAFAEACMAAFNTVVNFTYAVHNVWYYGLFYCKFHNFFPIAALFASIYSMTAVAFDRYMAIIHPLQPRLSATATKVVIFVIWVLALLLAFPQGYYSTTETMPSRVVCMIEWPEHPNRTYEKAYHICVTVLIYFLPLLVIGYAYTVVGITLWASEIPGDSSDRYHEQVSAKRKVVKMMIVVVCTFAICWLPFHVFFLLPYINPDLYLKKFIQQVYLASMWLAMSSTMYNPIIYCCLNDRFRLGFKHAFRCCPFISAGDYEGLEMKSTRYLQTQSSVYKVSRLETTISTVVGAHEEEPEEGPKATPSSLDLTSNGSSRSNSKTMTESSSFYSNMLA

Cavia porcellus [1] = species: Cavia porcellus; experiment: Concentration required to inhibit nonspecific binding of [125I]BH-SP to guinea pig ileal membranes; assay type: functional
Cavia porcellus [2] = species: Cavia porcellus; experiment: Effective concentration required for its inhibition of nonspecific binding to guinea pig ileal membranes; assay type: functional
Substance-K receptor = biological target: T2, Substance-K receptor (Rattus norvegicus, UniProt P16610); experiment: Concentration required to inhibit the specific binding of [3H]NKA to Neurokinin-2 (NK-2) receptor in rat duodenum membranes
T2 sequence (P16610 whole entry): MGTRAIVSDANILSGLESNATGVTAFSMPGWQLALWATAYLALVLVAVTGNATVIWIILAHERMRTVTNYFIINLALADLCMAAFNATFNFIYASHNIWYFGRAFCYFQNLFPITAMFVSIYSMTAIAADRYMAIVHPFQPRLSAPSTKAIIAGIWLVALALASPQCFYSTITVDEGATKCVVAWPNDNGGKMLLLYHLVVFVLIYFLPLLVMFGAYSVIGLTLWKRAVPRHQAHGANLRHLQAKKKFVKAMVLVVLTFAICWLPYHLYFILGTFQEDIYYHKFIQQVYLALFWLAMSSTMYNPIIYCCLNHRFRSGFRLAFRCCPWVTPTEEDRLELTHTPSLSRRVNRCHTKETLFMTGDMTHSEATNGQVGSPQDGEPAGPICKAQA

SMILES	IC50 (Neuromedin-K receptor) [nM]	IC50 (Substance-P receptor) [nM]	IC50 (Cavia porcellus [1]) [nM]	EC50 (Cavia porcellus [2]) [nM]	IC50 (Substance-K receptor) [nM]
CSCC[C@H](NC(=O)[C@H](CC(C)C)NC(=O)CNC(=O)[C@@H](NC(=O)[C@H](Cc1ccccc1)NC(=O)[C@H](CCC(N)=O)NC(=O)[C@H](CCC(N)=O)NC(=O)[C@@H]1CCCN1C(=O)[C@H](CCCCN)NC(=O)[C@@H]1CCCN1C(=O)[C@@H](N)CCCN=C(N)N)[C@@H]1CCc2cc3ccccc3cc21)C(N)=O	180	28	–	2.8	57
CSCC[C@H](NC(=O)[C@H](CC(C)C)NC(=O)CNC(=O)[C@H](Cc1ccccc1)NC(=O)[C@@H](NC(=O)[C@H](CCC(N)=O)NC(=O)[C@H](CCC(N)=O)NC(=O)[C@@H]1CCCN1C(=O)[C@H](CCCCN)NC(=O)[C@@H]1CCCN1C(=O)[C@@H](N)CCCN=C(N)N)C1Cc2ccccc2C1)C(N)=O	> 10000	2300	–	1300	1700
CSCC[C@H](NC(=O)[C@H](CC(C)C)NC(=O)CNC(=O)[C@@H](NC(=O)[C@H](Cc1ccccc1)NC(=O)[C@H](CCC(N)=O)NC(=O)[C@H](CCC(N)=O)NC(=O)[C@@H]1CCCN1C(=O)[C@H](CCCCN)NC(=O)[C@@H]1CCCN1C(=O)[C@@H](N)CCCN=C(N)N)C(c1ccccc1)c1ccccc1)C(N)=O	–	–	260	15	–
CSCC[C@H](NC(=O)[C@H](CC(C)C)NC(=O)CNC(=O)[C@H](CCc1ccccc1)NC(=O)[C@H](Cc1ccccc1)NC(=O)[C@H](CCC(N)=O)NC(=O)[C@H](CCC(N)=O)NC(=O)[C@@H]1CCCN1C(=O)[C@H](CCCCN)NC(=O)[C@@H]1CCCN1C(=O)[C@@H](N)CCCN=C(N)N)C(N)=O	1900	–	74	2.8	450
CSCC[C@H](NC(=O)[C@H](CC(C)C)NC(=O)CNC(=O)[C@H](Cc1ccccc1)NC(=O)[C@H](CCc1ccccc1)NC(=O)[C@H](CCC(N)=O)NC(=O)[C@H](CCC(N)=O)NC(=O)[C@@H]1CCCN1C(=O)[C@H](CCCCN)NC(=O)[C@@H]1CCCN1C(=O)[C@@H](N)CCCN=C(N)N)C(N)=O	> 10000	–	19	5.8	1900
CSCC[C@H](NC(=O)[C@H](CC(C)C)NC(=O)[C@@H]1CCCN1C(=O)[C@@H](NC(=O)[C@H](Cc1ccccc1)NC(=O)[C@H](CCC(N)=O)NC(=O)[C@H](CCC(N)=O)NC(=O)[C@@H]1CCCN1C(=O)[C@H](CCCCN)NC(=O)[C@@H]1CCCN1C(=O)[C@@H](N)CCCN=C(N)N)C1c2ccccc2-c2ccccc21)C(N)=O (H-RPKPQQF[Gly(9-fluorenyl)]PLM-NH2)	15000	3.3	–	1.7	1300

The remaining lines, values ahead:

IC50 (Neuromedin-K receptor) [nM]	IC50 (Substance-P receptor) [nM]	IC50 (Cavia porcellus [1]) [nM]	EC50 (Cavia porcellus [2]) [nM]	IC50 (Substance-K receptor) [nM]	SMILES
2100	54	23	6.9	530	CSCC[C@H](NC(=O)[C@H](CC(C)C)NC(=O)CNC(=O)[C@H](Cc1ccccc1)NC(=O)[C@@H](NC(=O)[C@H](CCC(N)=O)NC(=O)[C@H](CCC(N)=O)NC(=O)[C@@H]1CCCN1C(=O)[C@H](CCCCN)NC(=O)[C@@H]1CCCN1C(=O)[C@@H](N)CCCN=C(N)N)[C@@H]1CCc2ccccc21)C(N)=O
2200	3.1	–	1.2	380	CSCC[C@H](NC(=O)[C@H](CC(C)C)NC(=O)CNC(=O)[C@H](Cc1ccccc1)NC(=O)[C@@H](NC(=O)[C@H](CCC(N)=O)NC(=O)[C@H](CCC(N)=O)NC(=O)[C@@H]1CCCN1C(=O)[C@H](CCCCN)NC(=O)[C@@H]1CCCN1C(=O)[C@@H](N)CCCN=C(N)N)[C@H]1CCc2ccccc21)C(N)=O
1600	48	49	6.9	120	CSCC[C@H](NC(=O)[C@H](CC(C)C)NC(=O)CNC(=O)[C@H](Cc1ccccc1)NC(=O)[C@@H](NC(=O)[C@H](CCC(N)=O)NC(=O)[C@H](CCC(N)=O)NC(=O)[C@@H]1CCCN1C(=O)[C@H](CCCCN)NC(=O)[C@@H]1CCCN1C(=O)[C@@H](N)CCCN=C(N)N)C1CCc2cc3ccccc3cc21)C(N)=O (stereo partly specified)
